# Measured values pooled from the literature.
# Compare with care: the assays were run in different laboratories.
# Target: Phosphatidylinositol 4-phosphate 5-kinase type-1 gamma (PIP5K1C, Homo sapiens, UniProt O60331)
SMILES,observed,mode,technique,concentration,endpoint,value
CC(C)S(=O)(=O)c1ccc2nccc(Nc3ccc4sc(C5CCCC5)nc4c3)c2c1,enzyme activity,inhibitor,,1 µM,activity vs control,105%
CO[C@@H]1[C@H](N(C)C(=O)c2ccccc2)C[C@H]2O[C@]1(C)n1c3ccccc3c3c4c(c5c6ccccc6n2c5c31)C(=O)NC4,enzyme activity,inhibitor,,1 µM,inhibition,11%
C1=C/COCc2cc(ccc2OCCN2CCCC2)Nc2nccc(n2)-c2cccc(c2)COC/1,binding,,,0.1 µM,remaining binding,60%
COc1ccc2oc(-c3ccc4nc(N)oc4c3)c/c(=N\c3ccccc3NC(=O)CCN)c2c1,binding,,,1 µM,remaining binding,102%
COc1ccc2[nH]c3c4[nH]c5ccc(OC)cc5c4c4c(c3c2c1)C(=O)NC4=O,binding,,,1 µM,remaining binding,81%
CCCCC(=O)Nc1ccc(-c2ccc3ncn(CCC)c(=O)c3c2)cn1,binding,,competition with immobilised ligand,0.5 µM,remaining binding,96%
CC#CC(=O)N1CCC[C@H]1c1nc(-c2ccc(C(=O)Nc3ccccn3)cc2)c2c(N)nccn12,enzyme activity,inhibitor,,1 µM,inhibition,0%
Cc1ccc(NC(=O)c2ccnc(C(F)(F)F)c2)cc1-c1cc(OCCO)nc(N2CCOCC2)c1,binding,,,1 µM,remaining binding,98%
